Structures are written as SMILES.

For the first assay, the system named is Mus musculus. Briefly: Hypouricemic activity in Kunming mouse model of xanthine/potassium oxonate-induced acute hyperuricemia assessed as decrease in serum uric acid level at 2 mg/kg administered 3 hrs prior to xanthine/potassium oxonate and measured after 6 hrs relative to control. Also on record: scale not given: the % may be the effect or the level left. The settings on record: time 9 hrs. The format is functional. The gist of the method: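 Male Kunming mice, hyperuricemia induced by intragastric xanthine plus subcutaneous potassium oxonate (0.2 mL each). […] Groups: normal vehicle, untreated model, active control, test. Serum uric acid measured. Decrease ratio = (model SUA − compound SUA)/(model SUA − vehicle SUA).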
As for `O=C(CSc1nnc(Br)n1-c1ccc(C2CC2)c2ccccc12)NS(=O)(=O)c1ccc(Cl)s1`, the Activity amounted to 53.44%. As to `O=C(CSc1nnc(Br)n1-c1ccc(C2CC2)c2ccccc12)NS(=O)(=O)c1ccc(Cl)cc1`, the Activity was 76.46%. Consider `O=C(O)CCCSc1nc2ncccc2n1-c1ccc(C2CC2)c2ccccc12`, for which the Activity is on record as 35.39%. `O=C(O)CSc1nc2cccnc2n1-c1ccc(C2CC2)c2ccccc12`: the Activity turned out to be 43.69%.

On to `N#Cc1ccc(-n2c(SC3(C(=O)O)CCC3)nc3ncccc32)c2ccccc12`, for which the Activity was 60.74%.

Take `CC(C)(Sc1nc2cnccc2n1-c1ccc(C#N)c2ccccc12)C(=O)O`: the Activity came out at 15.24%. `CC(C)(Sc1nc2ncccc2n1-c1ccc(C2CC2)c2ccccc12)C(=O)O`: the Activity came to 11.47%. With `CCOC(=O)C1(Sc2nc3ncccc3n2-c2ccc(C3CC3)c3ccccc23)CCC1`, the Activity is given as 47.9%. In the case of `COC(=O)C(C)(C)Sc1nc2cnccc2n1-c1ccc(C#N)c2ccccc12`, the Activity is recorded as 9.09%. Same read-out and setting: for `CC(C)(Sc1nc2cnccc2n1-c1ccc(C2CC2)c2ccccc12)C(=O)O` the value was 37.89%; for `CCOC(=O)C(C)Sc1nc2cnccc2n1-c1ccc(C2CC2)c2ccccc12` (centres undefined), 49.46%.

For the compound `CC(C)(Sc1nc2ncccc2n1-c1ccc(C#N)c2ccccc12)C(=O)O`, the Activity was found to be 3.67%. Regarding `CCCS(=O)(=O)NC(=O)CSc1nnc(Br)n1-c1ccc(C2CC2)c2ccccc12`, the Activity is 24.06%. The same measure, in the same setting: for `CCOC(=O)CCCSc1nc2cnccc2n1-c1ccc(C2CC2)c2ccccc12` the value was 47.37%; for `O=C(O)CSc1nc2cnccc2n1-c1ccc(C2CC2)c2ccccc12`, 42.17%. On the same count and under the same terms, the value for `CC(C)S(=O)(=O)NC(=O)CSc1nnc(Br)n1-c1ccc(C2CC2)c2ccccc12` was 11.99%. Same read-out and setting: for `CCOC(=O)C(C)(C)Sc1nc2ncccc2n1-c1ccc(C#N)c2ccccc12` the value was 12.71%. For the compound `O=C(O)C1(Sc2nc3cnccc3n2-c2ccc(C3CC3)c3ccccc23)CCC1`, the Activity came out at 72.99%. As for `O=C(CSc1nnc(Br)n1-c1ccc(C2CC2)c2ccccc12)NS(=O)(=O)c1cccs1`, the Activity came to 63.94%. For the compound `Cc1cc(C)c(-n2c(SCC(=O)O)nc3cccnc32)c(C)c1`, the Activity turned out to be 18.26%. `CCOC(=O)CSc1nc2ncccc2n1-c1ccc(C2CC2)c2ccccc12`: the Activity worked out at 33.56%. Still for that read-out and setting: the value for `COC(=O)CSc1nc2cnccc2n1-c1ccc(C#N)c2ccccc12` was 14.54%. Consider `CCOC(=O)C(C)(C)Sc1nc2cccnc2n1-c1ccc(C2CC2)c2ccccc12`, for which the Activity was determined as 2.61%.

Turning to `CS(=O)(=O)NC(=O)CSc1nnc(Br)n1-c1ccc(C2CC2)c2ccccc12`, the Activity is on record as 81.53%. The same measure, in the same setting: for `O=C(O)CCCSc1nc2cccnc2n1-c1cccc2ccccc12` the value was 1.4%; for `CCOC(=O)CCCSc1nc2cccnc2n1-c1cccc2ccccc12`, 37.38%; for `N#Cc1ccc(-n2c(SCC(=O)O)nc3ncccc32)c2ccccc12`, 51.91%.

Turning to `CCOC(=O)CCCSc1nc2ncccc2n1-c1ccc(C2CC2)c2ccccc12`, the Activity is listed as 33.6%. The same measure, in the same setting: for `COC(=O)CCCSc1nc2cnccc2n1-c1ccc(C#N)c2ccccc12` the value was 8.96%. Regarding `N#Cc1ccc(-n2c(SC3(C(=O)O)CCC3)nc3cnccc32)c2ccccc12`, the Activity came to 27.36%.

In the case of `CCS(=O)(=O)NC(=O)CSc1nnc(Br)n1-c1ccc(C2CC2)c2ccccc12`, the Activity is given as 11.04%.

With `CCOC(=O)C1(Sc2nc3ncccc3n2-c2ccc(C#N)c3ccccc23)CCC1`, the Activity amounted to 34.56%. As for `CCOC(=O)C1(Sc2nc3cnccc3n2-c2ccc(C3CC3)c3ccccc23)CCC1`, the Activity is listed as 41.35%. Regarding `CCOC(=O)C(C)(C)Sc1nc2ncccc2n1-c1ccc(C2CC2)c2ccccc12`, the Activity came to 45.58%. Turning to `CC(C)(Sc1nc2cccnc2n1-c1ccc(C2CC2)c2ccccc12)C(=O)O`, the Activity is reported as -0.83%. Consider `N#Cc1ccc(-n2c(SCCCC(=O)O)nc3cnccc32)c2ccccc12`, for which the Activity came out at 11.19%. As to `Cc1cc(C)c(-n2c(SC(C)C(=O)O)nc3cccnc32)c(C)c1` (centres undefined), the Activity is 37.04%. Consider `CC(C)(Sc1nc2cccnc2n1-c1cccc2ccccc12)C(=O)O`, for which the Activity amounted to 0.32%. With `COC(=O)CCSc1nc2cnccc2n1-c1ccc(C#N)c2ccccc12`, the Activity is 11.47%. Regarding `CCOC(=O)C(C)(C)Sc1nc2cccnc2n1-c1c(C)cc(C)cc1C`, the Activity was determined as 41.56%. On to `Cc1ccc(S(=O)(=O)NC(=O)CSc2nnc(Br)n2-c2ccc(C3CC3)c3ccccc23)cc1`, for which the Activity is 79.41%. Regarding `N#Cc1ccc(-n2c(SCCC(=O)O)nc3ncccc32)c2ccccc12`, the Activity is 71.62%. With `COC(=O)CSc1nc2ncccc2n1-c1ccc(C#N)c2ccccc12`, the Activity was found to be 9.51%.

For `O=C(CSc1nnc(Br)n1-c1ccc(C2CC2)c2ccccc12)NS(=O)(=O)c1ccccc1`, the Activity worked out at 64.65%. Take `CCOC(=O)CSc1nc2cnccc2n1-c1ccc(C2CC2)c2ccccc12`: the Activity was 40.79%. The same measure, in the same setting: the value for `CC(Sc1nc2cccnc2n1-c1cccc2ccccc12)C(=O)O` (centres undefined) was -1.78%. In the case of `Cc1cc(C)c(-n2c(SC(C)(C)C(=O)O)nc3cccnc32)c(C)c1`, the Activity is -4.96%. Consider `CCOC(=O)C1(Sc2nc3cnccc3n2-c2ccc(C#N)c3ccccc23)CCC1`, for which the Activity stood at 14.44%. Same read-out and setting: the value for `CCc1oc2ccccc2c1C(=O)c1cc(Br)c(O)c(Br)c1` [BENZBROMARONE] was 36%; that for `CCOC(=O)C(C)Sc1nc2ncccc2n1-c1ccc(C2CC2)c2ccccc12` (centres undefined) was 35.37%; that for `COC(=O)C(C)Sc1nc2ncccc2n1-c1ccc(C#N)c2ccccc12` (centres undefined) was 13%. Still for that read-out and setting: for `CCOC(=O)CSc1nc2cccnc2n1-c1ccc(C2CC2)c2ccccc12` the value was 41.96%. Consider `N#Cc1ccc(-n2c(SCCCC(=O)O)nc3ncccc32)c2ccccc12`, for which the Activity is on record as 20.3%.

For `COC(=O)CCCSc1nc2ncccc2n1-c1ccc(C#N)c2ccccc12`, the Activity came to 7.17%. In the case of `O=C(CSc1nnc(Br)n1-c1ccc(C2CC2)c2ccccc12)NS(=O)(=O)c1ccc([N+](=O)[O-])cc1`, the Activity was 66.71%. With `CCOC(=O)CCCSc1nc2cccnc2n1-c1ccc(C2CC2)c2ccccc12`, the Activity is 23.73%. `CCOC(=O)C(C)Sc1nc2cccnc2n1-c1c(C)cc(C)cc1C` (centres undefined): the Activity is on record as 22.34%.

With `CC(C)(C)S(=O)(=O)NC(=O)CSc1nnc(Br)n1-c1ccc(C2CC2)c2ccccc12`, the Activity is 5.94%.

Take `N#Cc1ccc(-n2c(SCCC(=O)O)nc3cnccc32)c2ccccc12`: the Activity came out at 51.13%. `O=C(CSc1nnc(Br)n1-c1ccc(C2CC2)c2ccccc12)NS(=O)(=O)c1ccc(F)cc1`: the Activity came out at 75.17%. Regarding `CCOC(=O)C(C)(C)Sc1nc2cccnc2n1-c1cccc2ccccc12`, the Activity was 8.54%. The same measure, in the same setting: for `COC(=O)CCSc1nc2ncccc2n1-c1ccc(C#N)c2ccccc12` the value was 5.12%; for `CCOC(=O)CSc1nc2cccnc2n1-c1cccc2ccccc12`, 4.03%; for `O=C(O)CCCSc1nc2cnccc2n1-c1ccc(C2CC2)c2ccccc12`, 56.26%. Turning to `CCOC(=O)C(C)Sc1nc2cccnc2n1-c1ccc(C2CC2)c2ccccc12` (centres undefined), the Activity is 40.34%. `N#Cc1ccc(-n2c(SCC(=O)O)nc3cnccc32)c2ccccc12`: the Activity is listed as 59.22%. Turning to `Cc1cc(C)c(-n2c(SCCCC(=O)O)nc3cccnc32)c(C)c1`, the Activity worked out at 13.05%. The same measure, in the same setting: the value for `CCOC(=O)CSc1nc2cccnc2n1-c1c(C)cc(C)cc1C` was -2.2%. The same measure, in the same setting: for `COC(=O)C(C)Sc1nc2cnccc2n1-c1ccc(C#N)c2ccccc12` (centres undefined) the value was 17.9%; for `O=C(O)CSc1nc2ncccc2n1-c1ccc(C2CC2)c2ccccc12`, 34.5%. With `CCOC(=O)CCCSc1nc2cccnc2n1-c1c(C)cc(C)cc1C`, the Activity is listed as 11.19%. As for `O=C(CSc1nnc(Br)n1-c1ccc(C2CC2)c2ccccc12)NS(=O)(=O)C1CC1`, the Activity came out at 17.54%. Regarding `O=C(O)CSc1nc2cccnc2n1-c1cccc2ccccc12`, the Activity was 2.25%. For the compound `CCOC(=O)C(C)Sc1nc2cccnc2n1-c1cccc2ccccc12` (centres undefined), the Activity is -1.84%. On the same count and under the same terms, for `O=C(O)CCCSc1nc2cccnc2n1-c1ccc(C2CC2)c2ccccc12` the value was 1.07%; for `CCOC(=O)C(C)(C)Sc1nc2cnccc2n1-c1ccc(C2CC2)c2ccccc12`, 68.65%; for `CC(Sc1nc2cnccc2n1-c1ccc(C#N)c2ccccc12)C(=O)O` (centres undefined), 27.84%.

Staying with this assay, now noted: time 9 hrs, 2 mg/kg.
As for `C[C@H](Sc1nc2ncccc2n1-c1ccc(C2CC2)c2ccccc12)C(=O)O` (stereo in doubt; 44a), the Activity stood at 12.87%. Take `C[C@H](Sc1nc2ncccc2n1-c1ccc(C2CC2)c2ccccc12)C(=O)O` (stereo in doubt; 44c): the Activity is listed as 31.02%. In the case of `C[C@@H](Sc1nc2ncccc2n1-c1ccc(C2CC2)c2ccccc12)C(=O)O` (stereo in doubt; 44b), the Activity stood at 40.58%. For the compound `C[C@H](Sc1nc2cnccc2n1-c1ccc(C2CC2)c2ccccc12)C(=O)O` (stereo in doubt; 54a), the Activity worked out at 58.08%. For `C[C@@H](Sc1nc2ncccc2n1-c1ccc(C2CC2)c2ccccc12)C(=O)O` (stereo in doubt; 44d), the Activity is 98.04%.

Regarding `C[C@@H](Sc1nc2cnccc2n1-c1ccc(C2CC2)c2ccccc12)C(=O)O` (stereo in doubt; 54d), the Activity is reported as 57.89%. Consider `C[C@@H](Sc1nc2cnccc2n1-c1ccc(C2CC2)c2ccccc12)C(=O)O` (stereo in doubt; 54b), for which the Activity is reported as 32.44%.

The values above are taken from ChEMBL document CHEMBL4665798, “Novel Human Urate Transporter 1 Inhibitors as Hypouricemic Drug Candidates with Favorable Druggability” (J Med Chem, 2020).
